Active and inactive are the calls of the source.
What was measured:
Rattus norvegicus [1] = assay: Antihyperalgesic activity against carrageenan-induced thermal hyperalgesia in Wistar rat assessed as latency of withdrawal response at 100 umol/kg, po administered 1 hr before carrageenan challenge measured after 30 to 240 mins by hot plate test; assay type: functional, organism-based
Outline: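 Wistar rats of both sexes (150–200 g) dosed orally at 100 µmol/kg as suspension in 5% arabic gum in saline, vehicle controls. After 1 h, 1% carrageenan (1 mg/paw) or saline injected subplantar. Left hind paw withdrawal latency on hot plate at 51 ± 0.1 °C read at 0–240 min, 20 s cut-off. Δ latency = time-0 latency minus later latency; mean ± SEM, n = 8–10; Student t-test.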

Salmonella typhimurium [2] = assay: Induction of mutagenesis in Salmonella Typhimurium TA98 assessed as number of revertants at 4 to 350 ug/plate in presence of mouse liver S9 fraction; assay type: toxicity, organism-based; settings: salmonella enterica subsp. enterica serovar typhimurium
Outline: (§1)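 S. typhimurium TA98, plate incorporation on minimal glucose (Vogel-Bonner) agar. Compounds were in DMSO, dosed in triplicate with a top non-toxic dose of 250 or 350 µg/plate. Runs were without S9 (positive control 4-nitro-o-phenylenediamine, 20 µg/plate) or with 500 µL Aroclor-induced mouse liver S9 (positive control 2-aminofluorene, 10 µg/plate), plus a DMSO control. Revertants were counted manually; mutagenic means ≥2-fold spontaneous revertants at two consecutive doses.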

Salmonella typhimurium [3] = assay: Induction of mutagenesis in Salmonella Typhimurium TA98 assessed as number of revertants at 4 to 350 ug/plate in absence of mouse liver S9 fraction; assay type: toxicity, organism-based; settings: salmonella enterica subsp. enterica serovar typhimurium; outline: as §1
Mus musculus [4] = assay: Analgesic activity in albino mouse assessed as inhibition of acetic acid-induced abdominal constriction at 100 umol/kg, po administered 1 hr before acetic acid challenge measured after 60 mins relative to control; assay type: functional; settings: Abdomen
Outline: (§2)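 Albino mice of both sexes (18–23 g) were dosed orally as a suspension in 5% arabic gum in saline, with vehicle controls. After 1 h they received 0.6% acetic acid ip (0.1 mL/10 g). Constrictions were counted for 20 min starting 10 min after injection. Data are % inhibition vs vehicle, mean ± SEM, Student t-test.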

HT-29 [5] = assay: Inhibition of TNFalpha-induced NF-kappaB activation expressed in human HT-29 cells coexpressing hrGFP at 100 uM after 24 hrs by propidium iodide staining-based flow cytometric analysis relative to control; assay type: cell-based
Outline: (§3)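 HT-29 cells stably expressing NF-κB-driven hrGFP given compound (DMSO <0.5%) for 2 h at the maximum non-cytotoxic concentration, then TNF-α at 3 ng/mL final for 18–24 h. Cells trypsinised and stained with propidium iodide; 5000 events gated on FSC/SSC. The %GFP-positive among PI-excluding live cells is normalised to TNF-α/DMSO control, ± SD.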

[6] = Induction of NO release in 0.1 M Tris-HCl and 0.1 mM DTPA at pH 8.3 measured for 20 mins in presence of cysteine; assay type: physicochemical; settings: buffer, pH 8.3, 20 min
Outline: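 Electrochemical NO detection with an ISO-NOP sensor. Compounds in DMSO added to 0.1 M Tris-HCl, 0.1 mM DTPA at pH 7.4 or 8.3. Cysteine (300 or 100 µM) added and NO recorded for 20 min at 25 or 37 °C; compound:Cys ratio 1:1 at 25 °C, with 3:1 and 37 °C runs also made.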

Salmonella typhimurium [7] = assay: Induction of mutagenesis in Salmonella Typhimurium TA98 assessed as number of revertants at 6 to 500 ug/plate in absence of mouse liver S9 fraction; assay type: toxicity, organism-based; settings: salmonella enterica subsp. enterica serovar typhimurium
Mus musculus [8] = assay: Analgesic activity in albino mouse assessed as inhibition of acetic acid-induced abdominal constriction at 100 umol/kg, po administered 1 hr before acetic acid challenge measured after 30 mins relative to control; assay type: functional; settings: Abdomen; outline: as §2
Rattus norvegicus [9] = assay: Antihyperalgesic activity against carrageenan-induced thermal hyperalgesia in Wistar rat assessed as latency of withdrawal response at 100 umol/kg, po administered 1 hr before carrageenan challenge measured after 3 hrs by hot plate test; assay type: functional
Outline: (§4)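 Wistar rats of both sexes (150–200 g) were dosed orally as a suspension in 5% arabic gum in saline, with vehicle controls. After 1 h, 0.1 mL 1% carrageenan (1 mg/paw) or saline was injected subplantar into the hind paws. Left hind paw withdrawal latency was read on a 51 °C hot plate at 0–240 min (cut-off 20 s). Δlatency = time-0 minus later latency; mean ± SEM, n = 8–10; t-test.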

HT-29 [10] = assay: Inhibition of TNF-alpha-induced NFkappaB activation expressed in human HT-29 cells coexpressing hrGFP at 50 uM after 24 hrs by propidium iodide staining-based flow cytometric analysis relative to control; assay type: cell-based; outline: as §3
Salmonella typhimurium [11] = assay: Induction of mutagenesis in Salmonella Typhimurium TA98 assessed as number of revertants at 6 to 500 ug/plate in presence of mouse liver S9 fraction; assay type: toxicity, organism-based; settings: salmonella enterica subsp. enterica serovar typhimurium
HT-29 [12] = assay: Inhibition of NF-kappaB activation expressed in human HT-29 cells assessed as inhibition of TNFalpha-stimulated IL8 release at 50 uM after 24 hrs by flow cytometric analysis relative to control; assay type: cell-based
Outline: (§5)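 Reporter HT-29-NF-κB-hrGFP cells pretreated 2 h with compound (DMSO <0.5%) at the highest concentration with 100% survival, then stimulated with TNF-α (3 ng/mL final) for 18–24 h at 37 °C. IL-8 in clarified supernatant measured by flow cytometric bead assay (500 events). Expressed as % of TNF-α/DMSO control ± SD; thalidomide as reference.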

Salmonella typhimurium [13] = assay: Induction of mutagenesis in Salmonella Typhimurium TA98 assessed as number of revertants at 3.1 to 250 ug/plate in absence of mouse liver S9 fraction; assay type: toxicity, organism-based; settings: salmonella enterica subsp. enterica serovar typhimurium; outline: as §1
[14] = Inhibition of soybean lipoxygenase using arachidonic acid as substrate; design: species or system Glycine max
Outline: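 Soybean 15-lipoxygenase kit assay, arachidonic acid substrate, H2O2 as lipoxygenating agent in 0.1 M Tris-HCl pH 7.4. Single-point screen at 50 µM. IC50 found by varying concentration over 10–100 µM. Quercetin at 4 µM as positive control; duplicate means; Student t-test.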

Salmonella typhimurium [15] = assay: Induction of mutagenesis in Salmonella Typhimurium TA98 assessed as number of revertants at 3.1 to 250 ug/plate in presence of mouse liver S9 fraction; assay type: toxicity, organism-based; settings: salmonella enterica subsp. enterica serovar typhimurium; outline: as §1
HT-29 [16] = assay: Inhibition of NF-kappaB activation expressed in human HT-29 cells assessed as inhibition of TNFalpha-stimulated IL8 release at 400 uM after 24 hrs by flow cytometric analysis relative to Thal; assay type: cell-based; outline: as §5
Rattus norvegicus [17] = assay: Antihyperalgesic activity against carrageenan-induced thermal hyperalgesia in Wistar rat assessed as latency of withdrawal response at 100 umol/kg, po administered 1 hr before carrageenan challenge measured after 1 hr by hot plate test; assay type: functional; outline: as §4

Compound | Activity (Rattus norvegicus [1]) | Activity (Salmonella typhimurium [2]) | Activity (Salmonella typhimurium [3]) | inhibition in vivo at 100 µmol/kg (Mus musculus [4]) [%] | NF-kappaB activity (% of TNF-alpha control) (HT-29 [5]) [%] | Activity [6] [nM/min] | Activity (Salmonella typhimurium [7]) | inhibition in vivo at 100 µmol/kg (Mus musculus [8]) [%] | inhibition in vivo at 100 µmol/kg (Rattus norvegicus [9]) [%] | NF-kappaB activation (% of TNF-alpha control) (HT-29 [10]) [%] | Activity (Salmonella typhimurium [11]) | inhibition (HT-29 [12]) [%] | Activity (Salmonella typhimurium [13]) | IC50 [14] [µM] | Activity (Salmonella typhimurium [15]) | fold change (FC) (HT-29 [16]) | inhibition in vivo at 100 µmol/kg (Rattus norvegicus [17]) [%]
Cc1c(C(=O)N/N=C/c2ccc(N(C)C)cc2)no[n+]1[O-] | inactive | Non-toxic | Non-toxic | 22 | 150 | – | – | – | – | – | – | – | – | – | – | – | –
Cc1[nH]cnc1C(=O)N/N=C/c1ccc2no[n+]([O-])c2c1 | – | – | – | – | – | 0 | Toxic | 46 | 14 | 71 | Non-toxic | 51 | – | – | – | – | –
O=C(N/N=C/c1c(-c2ccccc2)no[n+]1[O-])c1ccc2c(c1)OCO2 | – | – | – | – | 12 | 0.39 | – | 42 | – | – | – | – | Non-toxic | > 100 | Non-toxic | 16 | 14
